Reference: publication PMC10586019 (ACS Omega, 2023)
Converted amounts (≈) assume the structure as drawn. “And” between values parts separate entries of the source, which are not always exact repeats. Equal entries are not always repeated. Where a SMILES comes first, the peptide text is derived from it. Where no end group is shown, it is not given here. [ ]: non-standard residue; d: D form. Orn = NCCC[C@H](N)C(=O)O; Ahx = NCCCCCC(=O)O

Legend:
Galleria mellonella [1] = conditions: at 33 mg/kg; cited from earlier work
human fibroblasts = assay: MTT cytotoxicity, fibroblasts control cells; assay type: cell-based; conditions: for CC50 fibroblasts: MTT, peptide 0-200 μg/mL, 2 h, 37 °C, n = 3; for Selectivity Index fibroblasts/HT-29: SI = CC50/IC50
[2] = MTT cytotoxicity, fibroblasts control cells; assay type: cell-based, human; conditions: Caco-2
Galleria mellonella [3] = assay: Galleria mellonella toxicity test; assay type: in vivo; conditions: 20-100 mg/Kg, 10 days, Kaplan-Meyer, n = 2
Du-145 = assay: MTT viability test, Du-145 prostate cancer cells; assay type: cell-based; conditions: for IC50 Du-145: peptide 0-200 μg/mL during 2 h, mean ± SE n = 3; for IC50: read-out: IC50 Du-145, peptide 0-200 μg/mL during 2 h, mean ± SE n = 3
Procedure, shortened: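 Du-145 cells are seeded at 1 × 10^4 per well and synchronized for 24 h. They are exposed to peptide (0–200 μg/mL) in medium for 2 h at 37 °C. MTT (5 mg/mL solution) is added for 4 h at 37 °C, DMSO solubilization runs 30 min at 37 °C, and A570 is read. Data are mean ± SE, n = 3.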

erythrocytes = assay: Hemolytic activity; assay type: cell-based, human; conditions: SI = hemolysis10%/IC50
Procedure, shortened: (§1)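 Erythrocytes from healthy O+ donors (EDTA blood) are spun at 500 rpm and washed 3× in 0.9% saline. Peptide (final 200 to 6.2 μg mL−1) is mixed 1:1 with 2% hematocrit suspension for 2 h at 37 °C, then spun 2500 rpm for 5 min. Supernatant A450 is read. Positive controls are distilled water and Tween 20; the negative is 0.9% saline. The readout is the concentration causing 10% hemolysis.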

Hemolytic activity = assay type: cell-based, human; conditions: Caco-2
Procedure, shortened: as §1

Vero cells = assay: MTT cytotoxicity, Vero control cells; assay type: cell-based; conditions: for CC50 Vero: MTT, peptide 0-200 μg/mL, 2 h, 37 °C, n = 3; for Selectivity Index Vero/HT-29: SI = CC50/IC50
Procedure, shortened: (§2)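 Cells are grown in RPMI-1640 with 10% FBS, seeded at 1 × 10^4 per well, and synchronized for 24 h. Medium is replaced with peptide (0–200 μg/mL) in the same medium for 2 h at 37 °C. MTT (5 mg/mL solution) is added for 4 h at 37 °C, and formazan is dissolved in DMSO for 30 min at 37 °C. Absorbance is read at 570 nm.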

[4] = MTT cytotoxicity, Vero control cells; assay type: cell-based; conditions: Caco-2
Procedure, shortened: as §2

HEK-293 = assay: MTT cytotoxicity, HEK-293 control cells; assay type: cell-based; conditions: for CC50 HEK-293: MTT, peptide 0-200 μg/mL, 2 h, 37 °C, n = 3; for Selectivity Index HEK-293/HT-29: SI = CC50/IC50
Procedure, shortened: as §2

[5] = MTT cytotoxicity, HEK-293 control cells; assay type: cell-based; conditions: Caco-2
Procedure, shortened: as §2

Caco-2 = assay: MTT viability test, Caco-2 colon cancer cells; assay type: cell-based; conditions: Caco-2, MTT

Compound | mortality in Galleria (previous study) (Galleria mellonella [1]) | CC50 fibroblasts (human fibroblasts) | Selectivity Index fibroblasts/HT-29 (human fibroblasts) | selectivity ratio [2] | toxicity (Galleria mellonella [3]) | IC50 Du-145 (Du-145) | IC50 (Du-145) | Selectivity Index erythrocytes/HT-29 (erythrocytes) | selectivity ratio (Hemolytic activity) | CC50 Vero (Vero cells) | Selectivity Index Vero/HT-29 (Vero cells) | selectivity ratio [4] | CC50 HEK-293 (HEK-293) | Selectivity Index HEK-293/HT-29 (HEK-293) | selectivity ratio [5] | decrease of IC50 in Caco-2 cells compared to the parent peptide RWQWRWQWR (Caco-2) | fold increase in potency against Caco-2 versus parent peptide (Caco-2)
N.N.[Cl][Pt][Cl] [cisplatin] | 60% | – | – | – | – | – | – | – | – | – | – | – | – | – | – | – | –
N=C(N)NCCC[C@H](NC(=O)[C@H](Cc1c[nH]c2ccccc12)NC(=O)[C@H](CCC(N)=O)NC(=O)[C@H](Cc1c[nH]c2ccccc12)NC(=O)[C@@H](N)CCCNC(=N)N)C(=O)N[C@@H](Cc1c[nH]c2ccccc12)C(=O)N[C@@H](CCC(N)=O)C(=O)N[C@@H](Cc1c[nH]c2ccccc12)C(=O)N[C@@H](CCCN)C(N)=O [^9[Orn] [Pal]] (H-RWQWRWQW[Orn]-NH2) | – | 55 μM and 79 μg/mL | 0.5 | 1.4 | did not show any significant toxicity | 89 µg/mL (≈ 61.6 µM) | 62 µM | >1.3 | > 3.4 | 46 μM and 67 μg/mL | 0.4 | 1.2 | 51 μM and 74 μg/mL | 0.5 | 1.3 | approx. 50% | 2 fold
RWQWRWQWR-NH2 [[Pal]] | – | > 134 μM and > 200 μg/mL | – | – | – | 60 µg/mL | 40 µM | 1.3 | 1.6 | 21 μM and 31 μg/mL | – | 0.2 | 68 μM and 101 μg/mL | 0.7 | 0.8 | – | –
N=C(N)NCCC[C@H](NC(=O)[C@H](Cc1c[nH]c2ccccc12)NC(=O)[C@H](CCC(N)=O)NC(=O)[C@H](Cc1c[nH]c2ccccc12)NC(=O)[C@H](CCCNC(=N)N)NC(=O)[C@H](Cc1c[nH]c2ccccc12)NC(=O)[C@H](CCC(N)=O)NC(=O)[C@H](Cc1c[nH]c2ccccc12)NC(=O)[C@H](CCCNC(=N)N)NC(=O)CCCCCN)C(N)=O [Ahx-[Pal]] (H-[Ahx]RWQWRWQWR-NH2) | – | 98 μM and 157 μg/mL | 0.8 | – | – | – | – | >1.1 | > 3.1 | 40 μM and 64 μg/mL | 0.3 | 1 | 86 μM and 132 μg/mL | 0.7 | 2.2 | approx. 50% | –
